Data taken from ChEMBL document CHEMBL4270613, “Design, synthesis, biological evaluation and structure-activity relationship of sophoridine derivatives bearing pyrrole or indole scaffold as potential antitumor agents” (Eur J Med Chem, 2018).
The source made the active and inactive calls. The calls are words filed in the database; no cut-off is given here.

Columns and labels:
HepG2 [1] = assay: Induction of apoptosis in human HepG2 cells assessed as late apoptotic cells at 3 uM after 24 hrs by Annexin V-FITC/propidium iodide staining based flow cytometry (reference value: 1.6%); type: functional
Outline: (§1)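 HepG2 treated at 0, 0.75, 1.5 and 3 µM for 24 h, then Annexin V-FITC/PI dual staining and quantification by flow cytometry.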

HepG2 [2] = assay: Upregulation of Bax protein expression in human HepG2 cells after 24 hrs by Western blot analysis; type: functional, cell-based
Outline: (§2)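 HepG2 treated at 0, 0.75, 1.5 and 3 µM for 24 h, then western blot for Bax, Bcl-2 and cleaved caspase-3.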

HepG2 [3] = assay: Upregulation of cleaved caspase-3 protein expression in human HepG2 cells at 0.75 to 3 uM after 24 hrs by Western blot analysis; type: functional, cell-based; outline: as §2
SMMC-7721 = assay: Antiproliferative activity against human SMMC7721 cells after 72 hrs by MTT assay; type: functional, cell-based; conditions: SMMC-7721, 72 h
HepG2 [4] = assay: Downregulation of Bcl2 protein expression in human HepG2 cells after 24 hrs by Western blot analysis; type: functional, cell-based; outline: as §2
Mus musculus = assay: Toxicity in nude mouse xenografted with human HepG2 cells assessed as change in body weight at 40 mg/kg for 25 days; type: organism-based; conditions: in vivo, 600 h
Outline: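 Nude mice bearing HepG2 xenografts dosed at 40 mg/kg against vehicle; body weight and tumor volume measured every 2 days; tumors weighed at end.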

HeLa = assay: Antiproliferative activity against human HeLa cells after 72 hrs by MTT assay; type: functional, cell-based
HepG2 [5] = assay: Antiproliferative activity against human HepG2 cells after 48 hrs by MTT assay; type: functional, cell-based; conditions: HepG2, 48 h
Outline: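 HepG2 exposed to compounds for 48 h; MTT readout; camptothecin positive control; IC50 calculated; mean ± SD of three independent experiments, each in triplicate.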

HepG2 [6] = assay: Induction of apoptosis in human HepG2 cells assessed as live cells at 0.75 uM after 24 hrs by Annexin V-FITC/propidium iodide staining based flow cytometry (reference value: 96.2%); type: functional; outline: as §1
CNE-2 = assay: Antiproliferative activity against human CNE2 cells after 72 hrs by MTT assay; type: functional, cell-based; conditions: CNE-2, 72 h
HepG2 [7] = assay: Induction of apoptosis in human HepG2 cells after 24 hrs by Annexin V-FITC/propidium iodide staining based flow cytometry; type: functional, cell-based; outline: as §1
CNE = assay: Antiproliferative activity against human CNE1 cells after 72 hrs by MTT assay; type: functional, cell-based
HepG2 [8] = assay: Induction of apoptosis in human HepG2 cells assessed as late apoptotic cells at 1.5 uM after 24 hrs by Annexin V-FITC/propidium iodide staining based flow cytometry (reference value: 1.6%); type: functional; outline: as §1
[9] = molecular target: T1, DNA topoisomerase 1 (Homo sapiens) (UniProt P11387); assay: Inhibition of recombinant human topoisomerase-1 using supercoiled pBR322 DNA as substrate after 45 mins by ethidium bromide staining based gel electrophoresis method
T1 sequence (whole entry): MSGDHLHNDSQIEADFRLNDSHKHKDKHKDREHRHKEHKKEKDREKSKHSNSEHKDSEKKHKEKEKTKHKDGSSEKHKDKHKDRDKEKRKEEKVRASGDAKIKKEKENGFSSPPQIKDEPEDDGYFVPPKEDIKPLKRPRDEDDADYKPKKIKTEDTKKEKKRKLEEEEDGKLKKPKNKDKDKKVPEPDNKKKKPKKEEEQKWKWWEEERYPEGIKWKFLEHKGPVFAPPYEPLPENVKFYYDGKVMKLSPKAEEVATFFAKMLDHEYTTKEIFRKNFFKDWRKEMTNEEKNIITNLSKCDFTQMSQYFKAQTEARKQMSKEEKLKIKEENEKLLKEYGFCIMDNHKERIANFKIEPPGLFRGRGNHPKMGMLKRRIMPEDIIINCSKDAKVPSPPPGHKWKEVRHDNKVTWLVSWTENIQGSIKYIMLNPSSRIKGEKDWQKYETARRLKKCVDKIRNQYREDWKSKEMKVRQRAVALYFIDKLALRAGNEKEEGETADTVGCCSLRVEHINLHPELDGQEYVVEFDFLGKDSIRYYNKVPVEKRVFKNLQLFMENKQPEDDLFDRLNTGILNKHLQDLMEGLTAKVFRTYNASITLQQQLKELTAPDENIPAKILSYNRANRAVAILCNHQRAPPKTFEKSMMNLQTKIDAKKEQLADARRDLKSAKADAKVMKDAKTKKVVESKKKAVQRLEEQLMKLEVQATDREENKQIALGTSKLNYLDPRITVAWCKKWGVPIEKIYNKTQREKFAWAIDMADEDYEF
Outline: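 Plasmid relaxation assay: pBR322 DNA with Topo I plus DMSO vehicle, test compound at 1000, 500, 250 or 100 µM, or CPT at 100 µM as control; DNA alone as reference lane; products resolved on gel.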

HepG2 [10] = assay: Induction of apoptosis in human HepG2 cells assessed as late apoptotic cells at 0.75 uM after 24 hrs by Annexin V-FITC/propidium iodide staining based flow cytometry (reference value: 1.6%); type: functional; outline: as §1
HepG2 [11] = assay: Antiproliferative activity against human HepG2 cells after 72 hrs by MTT assay; type: functional, cell-based; conditions: HepG2, 72 h
HepG2 [12] = assay: Induction of apoptosis in human HepG2 cells assessed as necrotic cells at 0.75 uM after 24 hrs by Annexin V-FITC/propidium iodide staining based flow cytometry (reference value: 1.18%); type: functional; outline: as §1
HepG2 [13] = assay: Induction of apoptosis in human HepG2 cells assessed as early apoptotic cells at 1.5 uM after 24 hrs by Annexin V-FITC/propidium iodide staining based flow cytometry (reference value: 1%); type: functional; outline: as §1
HepG2 [14] = assay: Antitumor activity against human HepG2 cells xenografted in nude mouse assessed as tumor growth inhibition at 40 mg/kg for 25 days; type: functional, organism-based
Outline: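 HepG2 xenografts were grown in nude mice and dosed at 40 mg/kg alongside a vehicle group. Tumour volume and body weight were recorded every 2 days. At the end, tumours were excised and weighed. Groups were compared with the vehicle group.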

HepG2 [15] = assay: Induction of apoptosis in human HepG2 cells assessed as early apoptotic cells at 0.75 uM after 24 hrs by Annexin V-FITC/propidium iodide staining based flow cytometry (reference value: 1%); type: functional; outline: as §1
HepG2 [16] = assay: Induction of apoptosis in human HepG2 cells assessed as live cells at 3 uM after 24 hrs by Annexin V-FITC/propidium iodide staining based flow cytometry (reference value: 96.2%); type: functional; outline: as §1
HepG2 [17] = assay: Induction of apoptosis in human HepG2 cells assessed as necrotic cells at 1.5 uM after 24 hrs by Annexin V-FITC/propidium iodide staining based flow cytometry (reference value: 1.18%); type: functional; outline: as §1
HepG2 [18] = assay: Induction of apoptosis in human HepG2 cells assessed as live cells at 1.5 uM after 24 hrs by Annexin V-FITC/propidium iodide staining based flow cytometry (reference value: 96.2%); type: functional; outline: as §1
HepG2 [19] = assay: Induction of apoptosis in human HepG2 cells assessed as necrotic cells at 3 uM after 24 hrs by Annexin V-FITC/propidium iodide staining based flow cytometry (reference value: 1.18%); type: functional; outline: as §1
HepG2 [20] = assay: Induction of apoptosis in human HepG2 cells assessed as early apoptotic cells at 3 uM after 24 hrs by Annexin V-FITC/propidium iodide staining based flow cytometry (reference value: 1%); type: functional; outline: as §1
MCF7 = assay: Antiproliferative activity against human MCF7 cells after 72 hrs by MTT assay; type: functional, cell-based; conditions: MCF7, 72 h

## COc1ccc2c(c1)c(/C=C1\CC[C@@H]3[C@H]4CCCN5CCC[C@H](CN3C1=O)[C@@H]45)cn2Cc1ccc(OCc2ccccc2)cc1
HepG2 [1]
  Activity: 7.69%
HepG2 [2]
  Activity: Dose-dependent effect
HepG2 [3]
  Activity: Active
SMMC-7721
  IC50: 1.32 µM
HepG2 [4]
  Activity: Dose-dependent effect
Mus musculus
  Activity: Non-Toxic
HeLa
  IC50: 1.44 µM
HepG2 [5]
  IC50: 1.96 µM
HepG2 [6]
  Activity: 87.6%
CNE-2
  IC50: 1.24 µM
HepG2 [7]
  Activity: Dose-dependent effect
CNE
  IC50: 1.89 µM
HepG2 [8]
  Activity: 11.5%
[9]
  inhibition: Dose-dependent effect
HepG2 [10]
  Activity: 3.09%
HepG2 [11]
  IC50: 0.93 µM
HepG2 [12]
  Activity: 2.58%
HepG2 [13]
  Activity: 9.49%
HepG2 [14]
  TGI: Active
HepG2 [15]
  Activity: 6.71%
HepG2 [16]
  Activity: 57%
HepG2 [17]
  Activity: 0.94%
HepG2 [18]
  Activity: 78%
HepG2 [19]
  Activity: 1.52%
HepG2 [20]
  Activity: 33.8%
MCF7
  IC50: 0.94 µM

## O=C1CCC[C@@H]2[C@H]3CCCN4CCC[C@H](CN12)[C@@H]34
HepG2 [14]
  TGI: inactive

## CC[C@@]1(O)C(=O)OCc2c1cc1n(c2=O)Cc2cc3ccccc3nc2-1 [CAMPTOTHECIN]
SMMC-7721
  IC50: 1.08 µM
HeLa
  IC50: 0.66 µM
HepG2 [5]
  IC50: 6.08 µM
CNE-2
  IC50: 0.98 µM
CNE
  IC50: 0.34 µM
HepG2 [11]
  IC50: 1.36 µM
MCF7
  IC50: 0.42 µM
